# From PubChem
# Rows were chosen to be rich in hits. Some 2.8% of all compounds tested hit in one or more screens of this group.
# NPY-Y2 antag: NPY-Y2 (human) receptor antagonism; NPY-Y2 expressing cells, antagonist mode; inhibition, % at 2.7 µM; 140,000 compounds, 0.99% hits; AID 793;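 further: 0% = vehicle with agonist challenge and 100% = reference antagonist with challenge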
# NPY-Y1 PAM-ag: potentiators or agonists of human neuropeptide Y receptor Y1; P25929; NPY-Y1 expressing cells, potentiator/agonist activation; activation, % at 3.6 µM; 220,000 compounds, 0.37% hits; AID 1304; in the data active means activation above about 33%, passing the limit was not always enough;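 further: cells stimulated with NPY at EC10 then isoproterenol at EC100; 0% = low agonist plus stimulus and 100% = saturating agonist plus stimulus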
# Target sequence (P25929 whole entry, looked up): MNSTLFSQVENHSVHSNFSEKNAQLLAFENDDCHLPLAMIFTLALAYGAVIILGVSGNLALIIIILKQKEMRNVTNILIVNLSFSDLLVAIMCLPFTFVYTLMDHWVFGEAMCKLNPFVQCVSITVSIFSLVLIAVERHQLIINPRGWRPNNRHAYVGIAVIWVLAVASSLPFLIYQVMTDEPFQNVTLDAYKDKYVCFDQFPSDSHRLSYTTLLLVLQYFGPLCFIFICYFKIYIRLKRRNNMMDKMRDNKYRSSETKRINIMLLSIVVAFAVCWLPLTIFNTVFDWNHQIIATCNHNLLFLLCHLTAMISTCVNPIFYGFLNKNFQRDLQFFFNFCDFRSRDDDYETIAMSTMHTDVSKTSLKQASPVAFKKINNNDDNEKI
# PGE2 EP2 inh: blocks the human prostaglandin E2 receptor EP2 | C6 glioma cells expressing human EP2, cAMP TR-FRET; cells stimulated with saturating PGE2 | inhibition, % at 25 µM | 260,000 compounds, 0.52% hits | P43116;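 active means percent inhibition above 40 after rounding to a whole number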;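 further: rat C6 glioma host cells with rolipram phosphodiesterase inhibitor present; the protocol text gives 20 µM as final concentration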
# EP2 mod: modulators of human EP2 prostaglandin E2 receptor; P43116; EP2-expressing cells, cAMP HTRF FRET, PGE2 co-stimulation; induction, % at 25 µM; 260,000 compounds, 0.83% hits; AID 940;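 active means compounds whose cAMP rise, as percent of the full-agonist control response, exceeds 60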;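 further: rat C6 glioma line stably carrying human EP2 under a CMV promoter; the protocol text gives 20 µM as final concentration; 100% = response of wells given 1 µM PGE2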
# NPY-Y2 PAM-ag: human NPY-Y2 potentiation or agonism, primary screen; P49146; AID 1359; cells expressing NPY-Y2, potentiator/agonist read-out; activation, % at 3.6 µM; 220,000 compounds, 0.45% hits; in the data active means activation above about 27%;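 further: cells stimulated with NPY near EC25 plus isoproterenol at EC100; 0% = vehicle plus submaximal agonist and 100% = vehicle plus saturating agonist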
# NPY Y1 blocker: blocks the human neuropeptide Y Y1 receptor; inhibition, % at 3.6 µM; P25929; 200,000 compounds, 1% hits; HEK293-CNG Y1 cells, membrane potential fluorescence; NPY at EC95, then isoproterenol; AID 1040;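 active means inhibition above the campaign mean inhibition of all tested compounds plus 3 SD, cut at about 20% in these data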;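 further: 0% = DMSO wells given NPY plus isoproterenol and 100% = isoproterenol alone without NPY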
#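 Assay system: HEK293 Y1/CNG channel cell line; Doses: single compound dose of 3.6 µM, 0.4% DMSO; Timing: dye 3 h, compound 60 min room temperature, stimulation 45 min; Technique: Membrane-potential fluorescent dye readout; Measure: % inhibition of NPY effect.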
# EP2 confirm: EP2 receptor cAMP induction, counter-screens negative. shares compounds with EP2 mod. C6 glioma EP2 cells, cAMP HTRF induction; plus low (about EC15) PGE2 agonist. calls only at 20 µM (by protocol). 1,300 compounds, 47% hits;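 active means cAMP induction above 50% in the main assay while under 30% in all four parallel counter assays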;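 further: rat C6 glioma cells stably expressing human EP2 receptor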
# NPY-Y1 ant conf: human NPY-Y1 antagonism, confirmation. shares compounds with NPY Y1 blocker. HEK293-CNG NPY-Y1, membrane potential fluorescence, cAMP; NPY challenge against isoproterenol-raised cAMP. inhibition, % at 3.6 µM. 1,200 compounds, 21% hits; in the data active means inhibition above about 20%;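 further: 0% = vehicle with agonist plus stimulus and 100% = stimulus alone without agonist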
# NPY-Y2 antag ct: human NPY-Y2 antagonism in NPY-Y1 counter-screen. shares compounds with NPY Y1 blocker. HEK293 NPY-Y2 CNG membrane potential fluorescence; cells given NPY, then isoproterenol. inhibition, % at 3.6 µM. 1,200 compounds, 28% hits. AID 1255;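 further: 0% = DMSO with agonist challenge and 100% = reference antagonist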
# NPY-Y1 confirm: human NPY-Y1 potentiation or agonism, confirmation | shares compounds with NPY-Y1 PAM-ag | cell-based NPY-Y1 potentiator/agonist assay | activation, % at 3.6 µM | 280 compounds, 20% hits | AID 1546; in the data active means activation above about 45%;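 further: cells challenged with NPY at its EC10 plus isoproterenol stimulus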
# NPY-Y2 counter: NPY-Y2 potentiation or agonism as NPY-Y1 counter-screen; activation, % at 3.6 µM; HEK293-CNG cells, membrane-potential fluorescence (FLIPR), 1536-well; 280 compounds, 20% hits; shares compounds with NPY-Y1 PAM-ag; in the data active means activation above about 33%
# NPY-Y1 ag: human NPY-Y1 agonism as potentiator counter-screen; shares compounds with NPY-Y1 PAM-ag; 280 compounds, 50% hits; activation, % at 3.6 µM; HEK293 Y1-CNGC, membrane potential fluorescence, agonist mode; AID 1697;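 active means percent activation above the mean of DMSO-only control wells plus 3 SD of those wells, cut at about 18% in these data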;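 further: cells challenged with isoproterenol plus Ro 20-1724 with no NPY in test wells; Y1 agonism lowers isoproterenol-driven cAMP and reduces probe fluorescence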
# NPY-Y2 ag: activates human NPY-Y2, counter-screen for NPY-Y1 hits; activation, % at 3.6 µM; HEK293 Y2-CNGC, membrane potential fluorescence, agonist mode; AID 1698; shares compounds with NPY-Y1 PAM-ag; 280 compounds, 67% hits;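 active means activation above the solvent-only control wells' mean plus 3 SD, cut at about 11% in these data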;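 further: 0% = DMSO with isoproterenol and 100% = 40 nM NPY maximal response; agonism lowers cAMP so well fluorescence drops in active wells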
# CNGC counter: CNG channel inhibition, counter-screen for NPY-Y1 potentiators; inhibition, % at 3.6 µM; HEK293-CNG parental, isoproterenol cAMP, membrane potential fluorescence; 280 compounds, 42% hits; shares compounds with NPY-Y1 PAM-ag;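 active means inhibition above the mean of stimulated solvent-only control wells plus 3 SD, cut at about 22% in these data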;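 further: 0% = isoproterenol-stimulated DMSO wells and 100% = unstimulated DMSO wells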
# * marks the source's active call; other numbers are inactive results; i = inactive; / = not tested or not shown; + = active, no number. Unless noted, no stated cut-off is given here; in the data, active means inhibition above about 17%; inactive means the rest.
SMILES,NPY-Y2 antag,NPY-Y1 PAM-ag,PGE2 EP2 inh,EP2 mod,NPY-Y2 PAM-ag,NPY Y1 blocker,EP2 confirm,NPY-Y1 ant conf,NPY-Y2 antag ct,others
O=C(O)CSc1ccc2ccccc2n1,10,-29,14,67*,-23,20*,i,5,11,
CCOC(=O)C1=C(CC)OC(N)=C(C#N)C1c1ccsc1 (centres undefined),5,-11,6,57,-2,7,i,/,/,
CCn1ccnc1CN1CCc2c([nH]c3ccccc23)C1C(C)(C)C (centres undefined),/,34*,2,6,15,-5,/,/,/,NPY-Y1 confirm=16;NPY-Y2 counter=11;NPY-Y1 ag=7;NPY-Y2 ag=22*;CNGC counter=11
CC(C)(C)C(=O)N1CCC(n2nc(-c3ccco3)ccc2=O)CC1,/,/,4,-28,/,/,/,/,/,
COc1ccccc1C1OC2=C(Nc3ccc([N+](=O)[O-])cc3N2)C1=O (centres undefined),/,13,2,-17,2,/,/,/,/,
C=CCSc1nc2ccccc2c(=O)n1Cc1ccco1,/,/,6,70*,/,/,i,/,/,
Cc1sc(C2C(=O)c3ccccc3C2=O)nc1-c1ccccc1,/,/,16,-126,/,/,/,/,/,
c1cncc(-c2nc(N3CCCCCC3)c3ccccc3n2)c1,10,1,/,74*,-5,8,+,/,/,
Cc1ccc(NCc2n[nH]c(=S)n2Cc2ccccc2)cc1Cl,/,45*,6,55,21,-4,i,/,/,NPY-Y1 confirm=12;NPY-Y2 counter=8;NPY-Y1 ag=16;NPY-Y2 ag=7;CNGC counter=10
CCCCCc1cc(O)c2c(C)cc(=O)oc2c1,7,37,5,-8,29,-6,/,/,/,
O=C(NCc1ccco1)c1ccc2c(c1)N(Cc1ccccc1)CCS2,/,15,5,16,1,/,/,/,/,
O=C(Nc1nc2c(s1)CCCC2)c1cc2ccccc2oc1=O,/,/,16,-24,/,/,/,/,/,
CC1=NN(c2ccccc2)C(=O)/C1=C/C=C/c1ccccc1,0,2,8,-76,10,3,/,/,/,
O=C(c1ccccc1)N1N=C(c2ccccc2)CC1c1ccccc1O (centres undefined),/,-3,6,85*,6,1,+,/,/,
Cc1nc(-c2cccc(-c3noc(C)n3)c2)no1,2,38*,5,-1,-9,1,/,/,/,NPY-Y1 confirm=-5;NPY-Y2 counter=-1;NPY-Y1 ag=-3;NPY-Y2 ag=-7;CNGC counter=-8
CCOP(=O)(c1ccccc1)c1nc(-c2ccccc2C)oc1N1CCCCC1 (centres undefined),8,10,5,70*,23,5,+,/,/,
CCn1ncc(Cl)c1C(=O)Nc1cc(Cl)ccc1Cl,3,-21,7,70*,-9,14,+,/,/,
